This is a sample that favours compounds with a hit; in the whole collection about 5.8% have one here.
IDH1 R132H inh = inhibitors of IDH1 R132H reductase, primary screen, biochemical, plate reader, single point. diaphorase/resazurin fluorescence, 60 min. 0.18% of 70,000 active. Isocitrate dehydrogenase [NADP] cytoplasmic (Homo sapiens), O75874. inhibition, % at 10 µM; in the data active means inhibition above about 34%; inconclusive means no clear call, values can overlap the other calls; inactive means below about 11%;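 further: 0% = DMSO and 100% = no enzyme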
Target sequence (O75874 whole entry R132H): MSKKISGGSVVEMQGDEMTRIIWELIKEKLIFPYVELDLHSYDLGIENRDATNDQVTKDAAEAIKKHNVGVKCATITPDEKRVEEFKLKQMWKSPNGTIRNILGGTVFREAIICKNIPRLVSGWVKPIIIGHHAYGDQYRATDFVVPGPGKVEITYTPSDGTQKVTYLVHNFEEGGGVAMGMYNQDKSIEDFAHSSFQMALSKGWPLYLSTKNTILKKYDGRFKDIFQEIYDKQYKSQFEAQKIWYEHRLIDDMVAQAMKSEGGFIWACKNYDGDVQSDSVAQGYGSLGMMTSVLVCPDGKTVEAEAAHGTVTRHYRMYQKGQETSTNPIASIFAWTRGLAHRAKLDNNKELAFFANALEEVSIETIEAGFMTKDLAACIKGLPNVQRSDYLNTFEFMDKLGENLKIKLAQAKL
Pf Dd2 growth = P. falciparum Dd2 growth inhibitors, primary screen, SYBR Green fluorescence, single dose replicates; 72 h; hits give low values; activity change, % at 10 µM; 2.3% of 94,000 active; in the data active means activity change below about -80%; inconclusive means no clear call, values can overlap the other calls
T cruzi growth-1 = T. cruzi intracellular proliferation inhibitors, primary screen, cell-based, beta-gal Tulahuen parasites, NIH3T3 host, luminescence; inhibition, % at 8.34 µM; T. cruzi beta-gal in NIH3T3, GalScreen luminescence, 90 h; 5.9% of 77,000 active;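 active means mean inhibition above about 93%, with at least 55% of replicates each passing it, limit read from the data, passing the limit was not always enough; inconclusive means only one of those two conditions holds; inactive means neither condition holds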
KDM4C inh = inhibitors of GASC-1 (KDM4C) histone demethylase, primary screen, biochemical, single concentration HTS; 0.15% of 96,000 active; GST-KDM4C 2-372, H3K9me3 peptide, LANCE TR-FRET; AID 720574, 2013; Lysine-specific demethylase 4C (Homo sapiens), Q9H3R0; inhibition, % at 12.5 µM;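 active means mean replicate inhibition above about 25%, with at least 55% of replicates also reaching it, limit read from the data, passing the limit was not always enough; inconclusive means only one of those two conditions met; inactive means neither condition met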
Target sequence (Q9H3R0 2-372 limits assumed): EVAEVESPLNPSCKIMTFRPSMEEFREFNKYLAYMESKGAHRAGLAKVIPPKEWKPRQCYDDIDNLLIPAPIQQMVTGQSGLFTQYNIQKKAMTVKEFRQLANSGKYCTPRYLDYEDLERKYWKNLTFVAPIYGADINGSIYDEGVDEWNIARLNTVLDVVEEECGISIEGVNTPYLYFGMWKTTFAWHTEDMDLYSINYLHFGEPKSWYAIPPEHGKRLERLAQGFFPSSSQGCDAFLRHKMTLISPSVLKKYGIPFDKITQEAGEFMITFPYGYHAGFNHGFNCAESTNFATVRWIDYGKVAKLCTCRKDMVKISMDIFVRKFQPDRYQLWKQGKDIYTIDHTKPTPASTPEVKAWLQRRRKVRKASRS
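material = GST-tagged GASC-1 (JMJD2C) catalytic fragment, aa 2-372 | amount = enzyme final amount 10 nM | medium = HEPES buffer, pH 7.5, plus ascorbate | also added = H3K9me3 peptide substrate, Fe(II), 2-oxoglutarate | dosing = single dose | times = 30 min demethylation and 1 h detection at room temperature | detection = LANCE TR-FRET | read-out basis = Fall in 671/618 emission ratio as inhibition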
T cruzi growth-2 = T. cruzi intracellular proliferation inhibitors, confirmation, cell-based, NIH3T3 host, beta-gal parasite, luminescence, cherry-pick; T. cruzi beta-gal in NIH3T3, GalScreen luminescence, 90 h; inhibition, % at 8.35 µM; shares compounds with T cruzi growth-1; 72% of 5,600 active; AID 651739, 2012;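 active means mean replicate inhibition above about 95% and at least 55% of replicates individually reaching it, limit read from the data; inconclusive means only one of the two criteria is met; inactive means neither criterion is met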
T cruzi growth-3 = inhibitors of intracellular T. cruzi replication, confirmation, NIH3T3 host cells, beta-gal parasites, cherry-pick, set 2; 21% of 5,600 active; T. cruzi beta-gal in NIH3T3, GalScreen luminescence, 90 h; shares compounds with T cruzi growth-1; inhibition, % at 2.09 µM;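 active means mean inhibition above about 95%, with at least 55% of replicates also reaching it, limit read from the data; inconclusive means meets just one of the two conditions; inactive means meets neither condition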;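 further: plate controls were neutral control median for no effect and positive control median for full effect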
3T3 cytotox = cytotoxicity in mouse NIH/3T3 fibroblasts, confirmation, cytotoxicity control for T. cruzi proliferation inhibitor project, cell-based, cherry-pick, single point; NIH/3T3 viability, CellTiter-Glo ATP luminescence, 90 h; 14% of 5,600 active; cytotoxicity (signal decrease), % at 8.35 µM; shares compounds with T cruzi growth-1;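 active means mean signal decrease across replicates above about 35% based on untreated-well scatter, with enough replicates individually passing, limit read from the data; inconclusive means no rule stated though some were filed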;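 further: 0% = median of neutral control wells and 100% = median of positive control wells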
3T3 cytotox 2 = NIH/3T3 fibroblast cytotoxicity, confirmation, cytotoxicity control, cell-based, cherry-pick, single point, set 2. shares compounds with T cruzi growth-1. NIH/3T3 viability, CellTiter-Glo ATP luminescence, 90 h. inhibition, % at 24.9 µM. 56% of 5,600 active. AID 651744, 2012;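 active means mean loss of cell viability signal at or above a set limit, and enough replicates individually reaching it; inconclusive means meets only the mean limit or only the replicate share; inactive means meets neither condition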;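 further: 0% = median of neutral control wells and 100% = median of positive control wells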
* hit, by the source's call; ? = inconclusive; nt = no result given; ! = not confirmed by another sample.

SMILES | IDH1 R132H inh | Pf Dd2 growth | T cruzi growth-1 | KDM4C inh | T cruzi growth-2 | T cruzi growth-3 | 3T3 cytotox | 3T3 cytotox 2
C[C@H](CO)N1C[C@H](C)[C@@H](CN(C)Cc2ccc(-c3ccccc3)cc2)Oc2c(NC(=O)c3nc4ccccc4s3)cccc2C1=O | nt | -51.1 | ? | -2.1 | 104.8* | 87.2 | 14.6 | 12.4
CS(=O)(=O)N(CC(=O)Nc1cccc(Cl)c1Cl)c1cccc(F)c1 | -0.3 | nt | nt | nt | nt | nt | nt | nt
Cc1ccc2ccc(C(Nc3ccccn3)c3ccc(C(C)C)cc3)c(O)c2n1 (stereo unspecified) | -0.1 | nt | nt | nt | nt | nt | nt | nt
C[C@H]1CN([C@@H](C)CO)C(=O)Cc2cc(NC(=O)Nc3cccc4ccccc34)ccc2O[C@H]1CN(C)Cc1ccc(Oc2ccccc2)cc1 | 0.2 | -6.9 | 60.3 | -2.2 | nt | nt | nt | nt
O=C(N/N=C/[C@@H](O)[C@@H](O)[C@H](O)[C@H](O)CO)c1ccccc1O | -0.1 | nt | nt | nt | nt | nt | nt | nt
CCOC(=O)c1ccc(NC(=O)CN2c3cccc4cccc(c34)S2(=O)=O)cc1 | -0.2 | nt | nt | nt | nt | nt | nt | nt
C[C@@H]1CCCCO[C@@H](CN(C)CC2CC2)[C@H](C)CN([C@@H](C)CO)C(=O)c2cc(NC(=O)Nc3ccccc3)ccc2O1 | nt | 2.2 | 82.5 | 15.2 | nt | nt | nt | nt
O=C(NCCC(c1ccc(F)cc1)c1ccco1)c1cccs1 (stereo unspecified) | -0.5 | nt | nt | nt | nt | nt | nt | nt
COc1cccc(NC(=O)N(C)C[C@H]2Oc3ncc(C#Cc4ccccc4)cc3C(=O)N([C@H](C)CO)C[C@@H]2C)c1 | 0.2 | -45.4 | 110.4* | nt | 108.4* | 88.0 | ? | 27.6*
Cc1cccc(S(=O)(=O)N2CCCCN3[C@H](CO)[C@H](c4ccc(-c5ccncc5)cc4)[C@H]3C2)c1 | nt | -61.9 | 110.2* | -0.8 | 106.8* | 72.7 | -11.3 | 36.5*
CCCCN(CC)C(=O)Cn1c(=O)n(Cc2ccccc2Cl)c(=O)c2cc(OC)c(OC)cc21 | -2.2 | nt | nt | nt | nt | nt | nt | nt
C[C@H](CO)N1C[C@H](C)[C@H](CN(C)C(=O)Cc2ccncc2)Oc2cc(C3=CCCC3)ccc2S1(=O)=O | nt | -42.0 | 79.9 | -0.6 | nt | nt | nt | nt
C[C@@H]1CN([C@H](C)CO)C(=O)c2ccccc2-c2ccccc2CO[C@H]1CN(C)S(=O)(=O)c1cccs1 | nt | 13.9 | ? | 0.8 | 89.3 | 15.5 | 20.8 | ?
Cc1ccc(-c2ccc3c(c2)O[C@@H](CN(C)Cc2cccnc2)[C@@H](C)CN([C@H](C)CO)S3(=O)=O)cc1 | nt | -65.7 | 104.0* | 0.6 | 107.5* | 101.8* | 62.2* | 31.5*
O=S(=O)(Cc1ccccc1)N1CCCCN2[C@H](C1)[C@@H](c1ccc(-c3cncnc3)cc1)[C@@H]2CO | nt | -10.2 | ? | 0.7 | 95.7* | 17.5 | 8.4 | 17.4
Cc1ccc(S(=O)(=O)N(C)C[C@H]2Oc3c(cccc3N(C)C)C(=O)N([C@@H](C)CO)C[C@H]2C)cc1 | nt | -40.4 | 102.0* | 2.2 | 76.0 | 20.2 | 23.6 | 9.9
C[C@@H]1CCCCO[C@H](CN(C)C(=O)c2ccccc2)[C@@H](C)CN([C@@H](C)CO)C(=O)c2cc(NC(=O)Nc3ccc(C(F)(F)F)cc3)ccc2O1 | -1.3 | -91.8* | ? | 0.3 | 107.4* | 109.6* | -5.2 | -8.5
COc1ccc(NC(=O)Nc2ccc3c(c2)C(=O)N([C@@H](C)CO)C[C@H](C)[C@H](CN(C)C(=O)Cc2ccccc2)OCCCC[C@H](C)O3)cc1 | nt | -65.7 | ? | -0.4 | 111.7* | -3.9 | -10.0 | 2.7
COc1ccc(S(=O)(=O)Nc2ccc3c(c2)C(=O)N([C@@H](C)CO)C[C@@H](C)[C@@H](CN(C)S(=O)(=O)c2ccc(Cl)cc2)OCCCC[C@@H](C)O3)cc1 | 1.6 | -42.6 | 83.8 | 0.8 | nt | nt | nt | nt
COc1ccc(-c2ccc([C@@H]3[C@H](C#N)N(C(=O)c4cccnc4)[C@H]3CO)cc2)cc1 | nt | 10.2 | 16.9 | -0.9 | nt | nt | nt | nt
O=C(CSc1nnnn1-c1ccccc1)Nc1ccc(-c2nc3ccccc3s2)cc1 | 1.5 | nt | nt | nt | nt | nt | nt | nt
COc1ccc(C)cc1NC(=O)CNS(=O)(=O)c1ccccc1 | 0.0 | nt | nt | nt | nt | nt | nt | nt
OC[C@H]1[C@H](c2ccc(C#CC3(O)CCCC3)cc2)[C@@H]2CN(Cc3cncnc3)CCCCN12 | nt | -12.5 | 97.6* | 2.2 | 82.3 | 39.9 | 4.3 | -1.5
C[C@H](CO)N1C[C@H](C)[C@@H](CN(C)CC2CCCCC2)Oc2c(NS(=O)(=O)c3cn(C)cn3)cccc2C1=O | nt | 13.7 | 103.0* | 13.4 | 50.7 | 15.6 | 10.7 | 7.8
OC[C@H]1[C@H](c2ccc(-c3cccnc3)cc2)[C@@H]2CN(Cc3ccccn3)CCCCN12 | nt | -12.8 | ? | 0.6 | 106.0* | 68.1 | -8.8 | -2.6
SMILES | IDH1 R132H inh | Pf Dd2 growth | T cruzi growth-1 | KDM4C inh | T cruzi growth-2 | T cruzi growth-3 | 3T3 cytotox | 3T3 cytotox 2
CNC[C@H]1OCCCC[C@H](C)Oc2ccc(NC(=O)CCCN(C)C)cc2C(=O)N([C@H](C)CO)C[C@@H]1C | 4.9 | 36.1 | 100.5*! | 1.9 | 70.3 | -19.8 | -20.8 | -12.9
O=C(N/N=C/c1ccccc1)c1ccccn1 | 0.8 | nt | nt | nt | nt | nt | nt | nt
CN1c2ccc(-c3ccccc3F)cc2[C@H]2[C@H](CCN2C(=O)c2cccc(F)c2)[C@H]1CO | nt | 11.4 | ? | 0.1 | 106.7* | 80.7 | 12.0 | 103.4*
COc1ccc2c3c([nH]c2c1)[C@@H](CO)N(Cc1ccccc1F)CC31CN(C(=O)C2CCOCC2)C1 | nt | 32.1 | nt | nt | nt | nt | nt | nt
CCCC#Cc1ccc2c(c1)O[C@H](CN(C)Cc1ccc3c(c1)OCO3)[C@H](C)CN([C@H](C)CO)S2(=O)=O | -1.0 | ? | 129.8* | nt | 100.2* | 109.5* | 6.2 | 104.3*
CO[C@H]1CN(C)C(=O)c2cc(NS(=O)(=O)c3cccc(F)c3)ccc2OC[C@@H](C)N(Cc2cc(F)ccc2F)C[C@@H]1C | 0.0 | 4.0 | 112.2* | -1.4 | 110.1* | 25.9 | -6.9 | 13.0
COc1ccccc1S(=O)(=O)N(C)C[C@@H]1OCc2ccccc2-c2c(n(C)c3ccccc23)C(=O)N([C@@H](C)CO)C[C@H]1C | nt | -62.1 | 20.0 | -2.6 | nt | nt | nt | nt
Cc1ccc(S(=O)(=O)Nc2ccc3c(c2)C(=O)N([C@H](C)CO)C[C@@H](C)[C@@H](CN(C)S(=O)(=O)c2ccc(F)cc2)OCCCC[C@H](C)O3)cc1 | -0.7 | -55.5 | nt | -0.1 | nt | nt | nt | nt
Cc1ccccc1-c1ccc([C@H]2[C@@H](CO)N3CCCCN(C(=O)Nc4ccccc4)C[C@@H]23)cc1 | nt | 14.3 | -6.3 | -3.8 | nt | nt | nt | nt
O=C(Nc1cccc(F)c1)N1CCCCN2[C@H](CO)[C@H](c3ccc(C#Cc4cccnc4)cc3)[C@H]2C1 | nt | -53.6 | 95.5* | -1.4 | 107.6* | 48.2 | 21.8 | 103.4*
